Rows were chosen to be rich in hits. Some 0.64% of all compounds tested hit in one or more screens of this group.
HEK293 NFkB inh: inhibitors of the PMA/ionomycin-induced NF-kB reporter in HEK293 cells; HEK-293 NF-kB luciferase reporter, luminescence; inhibition, % at 3 µM; 0.21% of 62,000 active; AID 465;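 active = inhibition above the mean of all tested compounds plus 3 SD, cut at about 40% in these data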;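 also: 0% = stimulated DMSO wells and 100% = 10 µM reference inhibitor 5653914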
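Reagent: PMA plus ionomycin mix as NF-kB-activating stimulus. Assay system: NF-kB luciferase reporter HEK-293 cells. Technique: luminescence from luciferase substrate reagent. Incubation: 1 h compound pre-incubation, 16 h PMA/ionomycin at 37 °C. Benchmarks: DMSO only as uninhibited control, 10 µM reference inhibitor as full inhibition. Repeats: tested once.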
ROCK2 blocker: blocks human Rho kinase 2 activity; O75116; purified ROCK2, Kinase-Glo ATP depletion luminescence; inhibition, % at 6 µM; 0.35% of 60,000 active; AID 604;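 active = inhibition above the screen-wide mean inhibition plus 3 SD, cut at about 18% in these data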;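 also: plate controls were DMSO wells for no effect and Y-27632 control wells after no-enzyme background subtraction for full effect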
JNK3 blocker: inhibitors of human JNK3 kinase; P53779; inhibition, % at 8 µM; purified JNK3 kinase activity, HTS; 0.61% of 60,000 active; in the data active = inhibition above about 17%;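 also: 0% = DMSO and 100% = reference inhibitor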
Target sequence (P53779 whole entry, looked up): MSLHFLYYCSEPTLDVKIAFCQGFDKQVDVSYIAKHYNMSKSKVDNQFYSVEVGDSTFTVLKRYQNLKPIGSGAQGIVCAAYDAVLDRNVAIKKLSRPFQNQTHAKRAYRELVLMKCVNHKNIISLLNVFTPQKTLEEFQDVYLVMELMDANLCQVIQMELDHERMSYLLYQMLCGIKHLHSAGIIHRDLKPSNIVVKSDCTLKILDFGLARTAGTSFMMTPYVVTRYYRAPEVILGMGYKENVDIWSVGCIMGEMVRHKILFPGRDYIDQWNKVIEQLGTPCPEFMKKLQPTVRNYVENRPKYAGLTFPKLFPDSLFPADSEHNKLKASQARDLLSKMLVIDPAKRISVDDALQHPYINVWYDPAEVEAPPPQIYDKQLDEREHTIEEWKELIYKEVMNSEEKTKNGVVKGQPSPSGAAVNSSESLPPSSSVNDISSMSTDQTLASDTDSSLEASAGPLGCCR
PKA inh: blocks human protein kinase A activity | inhibition, % at 6 µM | 0.1% of 65,000 active | PKA Kemptide phosphorylation, Kinase-Glo ATP luminescence | AID 524;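 active = inhibition above the screen-wide mean inhibition plus 3 SD, cut at about 21% in these data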
The depositor's hits bear a star.

For Clc1ccccc1-c1nnc2sc(-c3ccncc3)nn12 the results were HEK293 NFkB inh 0, ROCK2 blocker 23*, JNK3 blocker 3 and PKA inh 11.
For CCCc1cc(NCCN2CCOCC2)n2c(nc3ccccc32)c1C#N the results were ROCK2 blocker 1, JNK3 blocker 6 and PKA inh -2.
For Oc1c(C(Nc2nc3ccccc3s2)c2ccco2)ccc2cccnc12 (centres undefined) the results were HEK293 NFkB inh 71*, ROCK2 blocker 2, JNK3 blocker -1 and PKA inh 7.
Screening CCCc1nc(SCC(=O)N2CCCC2)c2ccccc2n1 returned HEK293 NFkB inh 2, ROCK2 blocker 0, JNK3 blocker 17* and PKA inh 5.
`CCOc1ccccc1C(=O)N1CCN(c2cccc(Cl)c2)CC1` gave HEK293 NFkB inh 40*, ROCK2 blocker 3, JNK3 blocker 0 and PKA inh 4.
`COc1cccc(NC(=O)CC2(CC(=O)O)CCCC2)c1` gave HEK293 NFkB inh 7, ROCK2 blocker -2, JNK3 blocker -4 and PKA inh -11.
Screening O=C(NCc1nc2ccccc2[nH]1)c1ccco1 returned HEK293 NFkB inh 10, ROCK2 blocker -4, JNK3 blocker 6 and PKA inh -8.
For O=C(O)c1ccccc1C(=O)N1CCN(c2cccc(Cl)c2)CC1 the results were HEK293 NFkB inh 2, ROCK2 blocker 6, JNK3 blocker 0 and PKA inh 6.
Screening CCS(=O)(=O)N1Cc2ccccc2CC1C(=O)N1CCN(c2cccc(C)c2C)CC1 (centres undefined) returned HEK293 NFkB inh 13, ROCK2 blocker 7, JNK3 blocker 2 and PKA inh 11.
For COc1ccc(-c2noc(CCCC(=O)O)n2)cc1 the results were HEK293 NFkB inh 52*, ROCK2 blocker -2, JNK3 blocker 3 and PKA inh -1.
`CC(C)(C)n1nnnc1C(c1cccs1)N1CCCc2ccccc21` (centres undefined) gave HEK293 NFkB inh 10, ROCK2 blocker 1, JNK3 blocker -2 and PKA inh 10.
`CCOC(=O)c1ccc(Cn2cnc3ccccc3c2=O)cc1` gave HEK293 NFkB inh -4, ROCK2 blocker 2, JNK3 blocker 39* and PKA inh 7.
For c1ccc(-c2n[nH]c3ccccc23)cc1 the results were HEK293 NFkB inh 10, ROCK2 blocker -6, JNK3 blocker 84* and PKA inh 9.
Screening Clc1ccc(-c2nn3c(-c4ccncc4)nnc3s2)c(Cl)c1 returned HEK293 NFkB inh 16, ROCK2 blocker 8, JNK3 blocker -2 and PKA inh 5.
`Cc1cc(NC(=O)CSc2nc(-c3ccccc3)cs2)no1` gave HEK293 NFkB inh 7, ROCK2 blocker 18*, JNK3 blocker 2 and PKA inh 12.
For Cc1cc(C(=O)CN2C(=O)NC3(CCCCC3)C2=O)c(C)n1Cc1ccc2c(c1)OCO2 the results were HEK293 NFkB inh 15, ROCK2 blocker 22*, JNK3 blocker -5 and PKA inh 11.
Screening C=C(C)COc1ccc(-c2[nH]ncc2-c2ccc(OC)c(OC)c2)c(O)c1 returned HEK293 NFkB inh 58*, ROCK2 blocker 7, JNK3 blocker 8 and PKA inh 8.
`CCN1CCN(Cc2nc3c(c(=O)n(C)c(=O)n3C)n2Cc2ccc(Cl)cc2Cl)CC1` gave HEK293 NFkB inh -3, ROCK2 blocker 3, JNK3 blocker -7 and PKA inh 7.
c1ccc2nc3c(nc2c1)c1ccccc1n3CCN1CCOCC1 was read as HEK293 NFkB inh -31, ROCK2 blocker 1, JNK3 blocker 18* and PKA inh 7.
COc1ccc(-c2nc(N)ncc2Oc2ccccc2Br)c(O)c1 was read as HEK293 NFkB inh 28, ROCK2 blocker -1, JNK3 blocker -3 and PKA inh 1.
For CCCc1nc(SCC(=O)Nc2cc(C)on2)c2ccccc2n1 the results were HEK293 NFkB inh 22, ROCK2 blocker 0, JNK3 blocker 21* and PKA inh -1.
O=C(NCc1nc2ccccc2[nH]1)c1cccs1 was read as HEK293 NFkB inh 0, ROCK2 blocker 2, JNK3 blocker 28* and PKA inh 7.
Screening CC(C)c1nc(SCc2c(F)cccc2Cl)c2c(=O)n(C)c(=O)n(C)c2n1 returned HEK293 NFkB inh 5, ROCK2 blocker 3, JNK3 blocker -1 and PKA inh 3.
`CC1=NN(c2ccccc2)C(=O)C1` gave ROCK2 blocker 19*, JNK3 blocker 7 and PKA inh 1.
`CCOCCn1c(CN(Cc2ccccc2)Cc2ccccc2)nc2c1c(=O)n(C)c(=O)n2C` gave HEK293 NFkB inh 23, ROCK2 blocker 2, JNK3 blocker 5 and PKA inh 8.
Screening Cn1c(SCc2ccc(Br)cc2)nnc1-c1ccncc1 returned HEK293 NFkB inh 18, ROCK2 blocker 17, JNK3 blocker -4 and PKA inh 25*.
`COc1cccc(Oc2cnc(N)nc2-c2ccc(OC)cc2O)c1` gave HEK293 NFkB inh 43*, ROCK2 blocker 6, JNK3 blocker 0 and PKA inh 8.
Screening COc1ccc(-c2cnc(N)nc2-c2ccc(OC)cc2O)cc1 returned HEK293 NFkB inh 16, ROCK2 blocker 9, JNK3 blocker 31* and PKA inh 10.
`CC(C)C(=O)NC(c1ccco1)c1ccc2cccnc2c1O` (centres undefined) gave HEK293 NFkB inh 20, ROCK2 blocker -5, JNK3 blocker -9 and PKA inh 1.
C=C(C)COc1ccc(-c2nc(N)ncc2-c2ccc(OC)cc2)c(O)c1 was read as HEK293 NFkB inh 20, ROCK2 blocker 2, JNK3 blocker 23* and PKA inh 6.
Screening CC(=O)NC12CC3CC(C)(C1)CC(NC(C)=O)(C3)C2 returned HEK293 NFkB inh 0, ROCK2 blocker 1, JNK3 blocker -10 and PKA inh -7.
COc1ccccc1-c1nnc2sc(-c3ccc(N(C)C)cc3)nn12 was read as HEK293 NFkB inh 55*, ROCK2 blocker 2, JNK3 blocker 6 and PKA inh 6.
`Clc1ccccc1-c1nn2c(-c3ccncc3)nnc2s1` gave HEK293 NFkB inh 4, ROCK2 blocker 19*, JNK3 blocker 7 and PKA inh 18.
For O=C(O)c1n[nH]c2ccccc12 the results were HEK293 NFkB inh 10 and PKA inh 1.
For Clc1ccccc1-c1nnc2sc(-c3cccs3)nn12 the results were HEK293 NFkB inh 21, ROCK2 blocker -2, JNK3 blocker 8 and PKA inh 0.
Screening Brc1ccc2c(c1)c1nc3ccccc3nc1n2CCN1CCOCC1 returned HEK293 NFkB inh 2, ROCK2 blocker -5, JNK3 blocker 11 and PKA inh 4.
For CN(C)c1ccc(-c2nn3c(-c4ccccc4Cl)nnc3s2)cc1 the results were HEK293 NFkB inh 34, ROCK2 blocker 4, JNK3 blocker 4 and PKA inh 7.
For COc1cc(NC(=O)C2CC(c3cccc(OC)c3OC)=NO2)cc(OC)c1OC (centres undefined) the results were HEK293 NFkB inh 13, ROCK2 blocker 4, JNK3 blocker 69* and PKA inh 6.
